Measurements taken from PMC3113683 (Biochemistry, 2009).
No end group written: not given here. *: point of attachment. Biotin = O=C1N[C@H]2[C@H](CS[C@H]2CCCCC(=O)*)N1

T1: LYP300 (Homo sapiens, UniProt Q9Y2R2)
T1 sequence (Q9Y2R2 1-300): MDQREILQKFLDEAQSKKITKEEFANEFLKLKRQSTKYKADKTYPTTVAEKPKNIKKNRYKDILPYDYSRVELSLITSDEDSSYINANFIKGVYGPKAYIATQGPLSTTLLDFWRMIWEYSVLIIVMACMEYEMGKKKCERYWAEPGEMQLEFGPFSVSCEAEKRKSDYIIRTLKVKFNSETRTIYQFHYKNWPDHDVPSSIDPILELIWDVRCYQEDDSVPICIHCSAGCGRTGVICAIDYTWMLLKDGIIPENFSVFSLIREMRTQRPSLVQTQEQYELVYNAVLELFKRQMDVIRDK


What was measured:
[1] = target: T1, LYP300; test: Phosphatase assay, trans effect of peptides on LYP300; type: biochemical; settings: Figure 5A,C; 5 nM LYP300; DiFMUP; Bis-Tris pH 6.0
[2] = system: LYP; type: biochemical, human; settings: Figure 2C; Vmax, 1 nM enzyme, 0.4 mM DiFMUP, triplicate
How it was run: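 FLAG-tagged full-length LYP and C-terminal truncations (aa 1−300, 1−423, 1−517, 1−600) were expressed in baculovirus-infected Sf9 cells. They were purified on M2-FLAG beads, eluted with FLAG peptide plus DTT into 50 mM Tris-HCl pH 8.0, 0.5 mM EDTA, 1 mM DTT (>80% pure). Activity was measured under Vmax conditions in 50−100 mM Bis-Tris pH 6.0, 1−5 mM DTT. DiFMUP hydrolysis was followed continuously by fluorescence (ex 360, em 460 nm), with background subtracted using no-enzyme triplicates.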

[3] = Gel filtration chromatography; type: physicochemical; settings: Superdex 75 10/300 GL; TNE and phosphatase buffers
[4] = system: LYP; type: biochemical, human; settings: Figure 2D; Vmax, 1 nM enzyme, 0.16 mM peptide, triplicate
[5] = system: LYP; test: Phosphatase kinetics of LYP300 and LYP320 from E. coli on DiFMUP; type: biochemical, human; settings: purified from bacterial lysates
How it was run: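 LYP300 and LYP320 (aa 1−300, 1−320) expressed in BL21(DE3) from pET28a. Purified by Ni2+-NTA, His tag cleaved with thrombin, protease removed on benzamidine, dialysed into 50 mM Tris-HCl pH 8.0, 0.5 mM EDTA, 1 mM DTT. 5 nM enzyme was assayed in Bis-Tris pH 6.0/DTT over a DiFMUP concentration range. Fluorescence (ex 360, em 460 nm) was read continuously at initial rate. Triplicates were corrected against no-enzyme blanks and fitted to Michaelis–Menten.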

[6] = system: LYP; test: Phosphatase kinetics of LYP300 and LYP320 from E. coli on pTyr peptide; type: biochemical, human; settings: purified from bacterial lysates
[7] = system: T cell receptor (TCR) signaling; settings: T cells; ref [4]-[8]; cited from earlier work

| Molecule | Phosphatase activity on DiFMUP [2] | Phosphatase activity on pTyr peptide [4] | also measured |
| --- | --- | --- | --- |
| biotin-ATAPRIDDEIPPPLPVRTPESFIVVEEAGEFSPNVPKSLS (Biotin-ATAPRIDDEIPPPLPVRTPESFIVVEEAGEFSPNVPKSLS) [peptide of amino acids 604−643, reference compound] | – | – | Inhibition of LYP300 phosphatase activity by peptide [1]: did not lead to any significant inhibition of the phosphatase activity |
| HSGTESQAKHCIPEKNHTLQ [peptide of amino acids 301−320] | – | – | Inhibition of LYP300 phosphatase activity by peptide [1]: substantial inhibition of the phosphatase activity |
| LYP300: truncation of LYP immediately C-terminal to the catalytic domain (amino acids 1−300) (protein, left off: HA, N-terminal, kept) MDQREILQKFLDEAQSKKITKEEFANEFLKLKRQSTKYKADKTYPTTVAEKPKNIKKNRYKDILPYDYSRVELSLITSDEDSSYINANFIKGVYGPKAYIATQGPLSTTLLDFWRMIWEYSVLIIVMACMEYEMGKKKCERYWAEPGEMQLEFGPFSVSCEAEKRKSDYIIRTLKVKFNSETRTIYQFHYKNWPDHDVPSSIDPILELIWDVRCYQEDDSVPICIHCSAGCGRTGVICAIDYTWMLLKDGIIPENFSVFSLIREMRTQRPSLVQTQEQYELVYNAVLELFKRQMDVIRDK | greatly increased phosphatase activity | greatly increased phosphatase activity | Oligomeric state by gel filtration [3]: elute as monomers |
| LYP300/S227: inactive mutant of LYP300 (protein, UniProt Q9Y2R2 1-300, looked up, fragment C227S) MDQREILQKFLDEAQSKKITKEEFANEFLKLKRQSTKYKADKTYPTTVAEKPKNIKKNRYKDILPYDYSRVELSLITSDEDSSYINANFIKGVYGPKAYIATQGPLSTTLLDFWRMIWEYSVLIIVMACMEYEMGKKKCERYWAEPGEMQLEFGPFSVSCEAEKRKSDYIIRTLKVKFNSETRTIYQFHYKNWPDHDVPSSIDPILELIWDVRCYQEDDSVPICIHSSAGCGRTGVICAIDYTWMLLKDGIIPENFSVFSLIREMRTQRPSLVQTQEQYELVYNAVLELFKRQMDVIRDK | did not exhibit any activity | did not exhibit any activity | – |
| LYP423: LYP truncation, amino acids 1−423 (protein, UniProt Q9Y2R2 1-423, looked up, fragment) MDQREILQKFLDEAQSKKITKEEFANEFLKLKRQSTKYKADKTYPTTVAEKPKNIKKNRYKDILPYDYSRVELSLITSDEDSSYINANFIKGVYGPKAYIATQGPLSTTLLDFWRMIWEYSVLIIVMACMEYEMGKKKCERYWAEPGEMQLEFGPFSVSCEAEKRKSDYIIRTLKVKFNSETRTIYQFHYKNWPDHDVPSSIDPILELIWDVRCYQEDDSVPICIHCSAGCGRTGVICAIDYTWMLLKDGIIPENFSVFSLIREMRTQRPSLVQTQEQYELVYNAVLELFKRQMDVIRDKHSGTESQAKHCIPEKNHTLQADSYSPNLPKSTTKAAKMMNQQRTKMEIKESSSFDFRTSEISAKEELVLHPAKSSTSFDFLELNYSFDKNADTTMKWQTKAFPIVGEPLQKHQSLDLGSLLFE | slightly increased activity | slightly increased activity | – |
| LYP320: LYP truncation, amino acids 1−320 (protein, left off: His6, end not stated, cleaved) MDQREILQKFLDEAQSKKITKEEFANEFLKLKRQSTKYKADKTYPTTVAEKPKNIKKNRYKDILPYDYSRVELSLITSDEDSSYINANFIKGVYGPKAYIATQGPLSTTLLDFWRMIWEYSVLIIVMACMEYEMGKKKCERYWAEPGEMQLEFGPFSVSCEAEKRKSDYIIRTLKVKFNSETRTIYQFHYKNWPDHDVPSSIDPILELIWDVRCYQEDDSVPICIHCSAGCGRTGVICAIDYTWMLLKDGIIPENFSVFSLIREMRTQRPSLVQTQEQYELVYNAVLELFKRQMDVIRDKHSGTESQAKHCIPEKNHTLQ | – | – | Activity relative to LYP300 on DiFMUP [5]: consistently less active than LYP300; Oligomeric state by gel filtration [3]: elute as monomers; Activity relative to LYP300 on pTyr peptide [6]: consistently less active than LYP300 |
| LYP/S227: inactive mutant of LYP (protein, UniProt Q9Y2R2 1-807, looked up, variant C227S) Tyrosine-protein phosphatase …: MDQREILQKFLDEAQSKKITKEEFANEFLKLKRQSTKYKADKTYPTTVAEKPKNIKKNRYKDILPYDYSRVELSLITSDEDSSYINANFIKGVYGPKAYIATQGPLSTTLLDFWRMIWEYSVLIIVMACMEYEMGKKKCERYWAEPGEMQLEFGPFSVSCEAEKRKSDYIIRTLKVKFNSETRTIYQFHYKNWPDHDVPSSIDPILELIWDVRCYQEDDSVPICIHSSAGCGRTGVICAIDYTWMLLKDGIIPENFSVFSLIREMRTQRPSLVQTQEQYELVYNAVLELFKRQMDVIRDKHSGTESQAKHCIPEKNHTLQADSYSPNLPKSTTKAAKMMNQQRTKMEIKESSSFDFRTSEISAKEELVLHPAKSSTSFDFLELNYSFDKNADTTMKWQTKAFPIVGEPLQKHQSLDLGSLLFEGCSNSKPVNAAGRYFNSKVPITRTKSTPFELIQQRETKEVDSKENFSYLESQPHDSCFVEMQAQKVMHVSSAELNYSLPYDSKHQIRNASNVKHHDSSALGVYSYIPLVENPYFSSWPPSGTSSKMSLDLPEKQDGTVFPSSLLPTSSTSLFSYYNSHDSLSLNSPTNISSLLNQESAVLATAPRIDDEIPPPLPVRTPESFIVVEEAGEFSPNVPKSLSSAVKVKIGTSLEWGGTSEPKKFDDSVILRPSKSVKLRSPKSELHQDRSSPPPPLPERTLESFFLADEDCMQAQSIETYSTSYPDTMENSTSSKQTLKTPGKSFTRSKSLKILRNMKKSICNSCPPNKPAESVQSNNSSSFLNFGFANRFSKPKGPRNPPPTWNI | did not exhibit any activity | did not exhibit any activity | – |
| LYP: lymphoid tyrosine phosphatase LYP, encoded by the PTPN22 gene (protein, UniProt Q9Y2R2 1-807, looked up, HA tag) Tyrosine-protein phosphatase …: MDQREILQKFLDEAQSKKITKEEFANEFLKLKRQSTKYKADKTYPTTVAEKPKNIKKNRYKDILPYDYSRVELSLITSDEDSSYINANFIKGVYGPKAYIATQGPLSTTLLDFWRMIWEYSVLIIVMACMEYEMGKKKCERYWAEPGEMQLEFGPFSVSCEAEKRKSDYIIRTLKVKFNSETRTIYQFHYKNWPDHDVPSSIDPILELIWDVRCYQEDDSVPICIHCSAGCGRTGVICAIDYTWMLLKDGIIPENFSVFSLIREMRTQRPSLVQTQEQYELVYNAVLELFKRQMDVIRDKHSGTESQAKHCIPEKNHTLQADSYSPNLPKSTTKAAKMMNQQRTKMEIKESSSFDFRTSEISAKEELVLHPAKSSTSFDFLELNYSFDKNADTTMKWQTKAFPIVGEPLQKHQSLDLGSLLFEGCSNSKPVNAAGRYFNSKVPITRTKSTPFELIQQRETKEVDSKENFSYLESQPHDSCFVEMQAQKVMHVSSAELNYSLPYDSKHQIRNASNVKHHDSSALGVYSYIPLVENPYFSSWPPSGTSSKMSLDLPEKQDGTVFPSSLLPTSSTSLFSYYNSHDSLSLNSPTNISSLLNQESAVLATAPRIDDEIPPPLPVRTPESFIVVEEAGEFSPNVPKSLSSAVKVKIGTSLEWGGTSEPKKFDDSVILRPSKSVKLRSPKSELHQDRSSPPPPLPERTLESFFLADEDCMQAQSIETYSTSYPDTMENSTSSKQTLKTPGKSFTRSKSLKILRNMKKSICNSCPPNKPAESVQSNNSSSFLNFGFANRFSKPKGPRNPPPTWNI | – | – | Inhibition of T cell receptor signaling [7]: potently inhibit T cell receptor (TCR) signaling |
